An excerpt weighted towards active compounds, which were near 27% of everything screened.
CYP2C9 activ – human CYP2C9 activators, primary screen, biochemical, luminescence; 96,000 tested, 1.4% active; Cytochrome P450 2C9 (Homo sapiens), P11712; recombinant CYP2C9, luciferin-H conversion; active compounds read high; factor 1 = untreated enzyme, 0 = blocked; activation factor at 5 µM;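 active = activation factor of 2 or more for CYP2C9 at a 5 µM dose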
Target sequence (P11712 whole entry, looked up): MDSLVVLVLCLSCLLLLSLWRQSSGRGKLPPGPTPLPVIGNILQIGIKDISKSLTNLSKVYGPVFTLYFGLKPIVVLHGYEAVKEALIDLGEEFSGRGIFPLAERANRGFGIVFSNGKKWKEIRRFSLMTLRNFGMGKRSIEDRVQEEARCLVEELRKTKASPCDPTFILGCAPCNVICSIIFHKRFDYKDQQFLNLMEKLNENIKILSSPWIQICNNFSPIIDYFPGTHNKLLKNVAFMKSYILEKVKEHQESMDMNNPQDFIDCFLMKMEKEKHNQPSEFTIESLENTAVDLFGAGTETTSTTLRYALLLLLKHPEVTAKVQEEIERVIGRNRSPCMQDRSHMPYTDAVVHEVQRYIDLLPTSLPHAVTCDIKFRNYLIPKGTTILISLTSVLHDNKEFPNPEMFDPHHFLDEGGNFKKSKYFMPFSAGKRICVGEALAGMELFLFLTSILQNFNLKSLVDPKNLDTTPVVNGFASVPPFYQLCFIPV
Rev-RRE block – HIV-1 Rev-RRE binding inhibitors, primary screen, biochemical, FRET, protein-RNA interaction. P05866. Rev peptide-RRE RNA binding. inhibition, % at 8 µM. 97,000 tested, 0.79% active. AID 704, 2007;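 active = inhibition above the screen-wide mean plus 3 SD, cut at about 35% in these data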
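Assay system: Rev peptide and RRE RNA, both fluorescently labelled; times: 5 min preincubation and 15 min binding, 25 °C; detection: FRET, ex 480 nm, em 540 and 671 nm; read-out basis: % inhibition from 671/540 nm acceptor-to-donor ratio, scaled between controls; benchmarks: DMSO low control, neomycin B high control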
CYP2C9 inhib – blockers of cytochrome P450 2C9 activity – biochemical, luminescence, ADME assay, primary screen; P11712; AID 777, 2007; 96,000 tested, 20% active; CYP2C9 Supersomes, luciferin-H conversion; inhibition, % at 5 µM;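 active = blocking of liver enzyme CYP2C9 beyond about 50% at 5 µM, limit read from the data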
Cav32 inh – Cav3.2 calcium influx blockers – cell-based, Fluo-4 calcium fluorescence, FDSS, MLSMR library, primary screen; Cav3.2-expressing cells; active compounds read low; AID 449739, 2010; Voltage-dependent T-type calcium channel subunit alpha-1H (Homo sapiens), O95180; B-score at 10 µM; 100,000 tested, 4% active;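 active = single-dose well whose peak fluorescence ratio is a statistical outlier from its plate by either plate-standardised score or position-corrected B-score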
CYP2C19 activ – human CYP2C19 activators, primary screen, biochemical, luminescence. 96,000 tested, under 10 active. recombinant CYP2C19, luciferin-H EGE luminescence; active compounds read high; 0 = fully inhibited enzyme, 1 = untreated enzyme. activation factor at 5 µM;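 active = activation factor of at least 2 at 5 µM in the primary screen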
CYP2C19 inh – blockers of cytochrome P450 2C19 activity – biochemical, luminescence, ADME assay, primary screen; P33261; CYP2C19 Supersomes, luciferin-H EGE luminescence, 30 min; inhibition, % at 5 µM; 96,000 tested, 21% active; AID 778, 2007;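 active = CYP2C19 inhibition above a set limit at 5 µM in the primary screen, cut at about 50% in these data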
Each line names hits and unclear results; the compound was inactive in the other large screens; ! = a repeat was not active.

CCOC(=O)c1[nH]c(C)c(C(=O)O)c1C	none
COc1ccc(Nc2ncc(C(=O)N3CCN(c4ccc(F)cc4)CC3)c3ccccc23)cc1	CYP2C9 inhib 66, Cav32 inh -5.9, CYP2C19 inh 61
O=C(O)CSC1CC(=O)N(c2ccc(Cl)cc2)C1=O (configuration not stated)	none (no result: Rev-RRE block)
O=C(NCc1cccs1)c1csc2ccccc12	CYP2C19 inh 85
CC(C)NS(=O)(=O)c1ccc(NC(=O)CCc2ccccc2)cc1	none
C=CCn1cc(/C=N\NC(=O)c2cc3c(ccc4ccccc43)o2)c2ccccc21	CYP2C9 inhib 62
O=C(Oc1ccc2ccccc2c1Cl)N1CCCC1	CYP2C19 inh 75.1
O=C(Nc1ccc(S(=O)(=O)N2CCCC2)cc1)c1cccnc1	CYP2C9 inhib 71
O=C(CN1CCN(c2ccc(F)cc2)CC1)N1N=CCC1c1ccccc1 (configuration not stated)	CYP2C19 inh 63
O=C1NC[C@H](Cc2ccccc2)N(CC2CCCCC2)C1=O	none (no result: CYP2C9 activ, Rev-RRE block, CYP2C9 inhib, CYP2C19 activ, CYP2C19 inh)
Cc1cc(C)c(S(=O)(=O)N2CCOC2CNC(=O)C(=O)NCc2cccnc2)c(C)c1 (configuration not stated)	none (no result: CYP2C9 activ, Rev-RRE block, CYP2C9 inhib, CYP2C19 activ, CYP2C19 inh)
CSc1nc(-c2ccccc2)nc(SC)c1C(C)=O	none
COc1ccc(C2CC(c3ccc(Cl)cc3Cl)n3nc(N)nc3N2)cc1 (configuration not stated)	none (no result: CYP2C9 activ, CYP2C9 inhib, CYP2C19 activ, CYP2C19 inh)
COc1ccccc1OCCCCCc1c(C)n[nH]c1C	CYP2C19 inh 54
COc1cc2[nH]c(-c3cccc(F)c3)cc(=O)c2cc1OC	none (no result: CYP2C9 activ, Rev-RRE block, CYP2C9 inhib, CYP2C19 activ, CYP2C19 inh)
O=C(O)c1cc(-c2ccc(/C=N/Nc3ccc(Cl)cc3)o2)ccc1Cl	none
CCC(C(=O)NC1CCCC1)N(Cc1cccs1)C(=O)Cn1nnc(-c2ccc(OC)c(OC)c2)n1 (configuration not stated)	none (no result: CYP2C9 activ, CYP2C9 inhib, CYP2C19 activ, CYP2C19 inh)
Cc1c(O)c(=O)ccn1C	none (no result: CYP2C9 activ, Rev-RRE block, CYP2C9 inhib, CYP2C19 activ, CYP2C19 inh)
O=C(Nc1ccc(N2CCOCC2)c(Cl)c1)c1ccc(F)cc1	none (no result: CYP2C9 activ, CYP2C9 inhib, CYP2C19 activ, CYP2C19 inh)
Cc1ccc(OCCn2nc3ccccc3n2)c(C)c1	none
C(=C\c1ccccc1)/CN1CCN(C(c2ccccc2)c2ccccc2)CC1	none (no result: CYP2C9 activ, Rev-RRE block, CYP2C9 inhib, CYP2C19 activ, CYP2C19 inh)
O=S(=O)(NC1CC1)c1ccc(S(=O)(=O)N2CCCC(c3nc(-c4cccnc4)no3)C2)cc1 (configuration not stated)	CYP2C9 inhib 59.2, CYP2C19 inh 69.7
CCc1nnc(NC(=O)CSc2nnc(-c3cc4ccccc4cc3O)n2CC)s1	CYP2C9 inhib 90, CYP2C19 inh 52 (no result: Rev-RRE block)
CCc1nnc(NC(=O)CN2CCC(O)(c3ccccc3OC)CC2)s1	none
CC(C)C(C)(C#N)NC(=O)CSc1nnc(-c2ccncc2)n1Cc1ccccc1 (configuration not stated)	CYP2C9 inhib 52, CYP2C19 inh 80
O=C(CCCn1c(=S)[nH]c2cc3c(cc2c1=O)OCO3)N1CCN(c2ccc(F)cc2)CC1	CYP2C9 inhib 72
O=C(COc1ccc(Cl)cc1)Nc1nnc(-c2ccc3c(c2)CCCC3)o1	none (no result: Cav32 inh)
COc1ccc(N(CC(=O)Nc2cc(Cl)ccc2OC)S(=O)(=O)c2c(C)noc2C)cc1	CYP2C9 inhib 89, CYP2C19 inh 90
COc1ccccc1C1CC(c2ccc(Cl)cc2)Nc2nc(N)nn21 (configuration not stated)	CYP2C19 inh 50
CS(=O)(=O)c1ccc2nc(NC(=O)Oc3ccccc3)sc2c1	CYP2C9 inhib 70.3
CCOC(=O)c1c(C)[nH]c(C(=O)COC(=O)c2oc3ccccc3c2C)c1C	none
Cc1ccccc1-n1nnnc1SCc1ncc(-c2ccccc2)o1	CYP2C9 inhib 81.8 (no result: Cav32 inh)
Cc1nc2ccccc2n1CCCOc1ccccc1	none (no result: CYP2C9 activ, CYP2C9 inhib, CYP2C19 activ, CYP2C19 inh)
COc1cc(C2c3c(-c4ccccc4)n[nH]c3C(=O)N2c2ccc(C(=O)O)cc2)ccc1O (configuration not stated)	none (no result: Cav32 inh)
CCn1c(-c2cccc(Br)c2)n[nH]c1=S	CYP2C19 inh 76.1
CCCCC(=O)Nc1ccc(NC(=O)c2cc(OC)c(OC)c(OC)c2)cn1	none

Bioassay records: PubChem BioAssay, several laboratories
